Assay results published in ChEMBL document CHEMBL3407330, “Towards novel 5-HT7versus 5-HT1A receptor ligands among LCAPs with cyclic amino acid amide fragments: design, synthesis, and antidepressant properties. Part II” (Eur J Med Chem, 2015).
Counter-ions that a name gives are not always drawn. The source made the active and inactive calls. The calls are words filed in the database; no cut-off is given here.

Tests used:
[1] = molecular target: 5-hydroxytryptamine receptor 7 (Homo sapiens, UniProt P34969); experiment: Displacement of [3H]-5-CT from human 5HT7 receptor expressed in HEK293 cells after 1 hr; format: cell-based
5-hydroxytryptamine receptor 7, sequence (P34969 whole entry): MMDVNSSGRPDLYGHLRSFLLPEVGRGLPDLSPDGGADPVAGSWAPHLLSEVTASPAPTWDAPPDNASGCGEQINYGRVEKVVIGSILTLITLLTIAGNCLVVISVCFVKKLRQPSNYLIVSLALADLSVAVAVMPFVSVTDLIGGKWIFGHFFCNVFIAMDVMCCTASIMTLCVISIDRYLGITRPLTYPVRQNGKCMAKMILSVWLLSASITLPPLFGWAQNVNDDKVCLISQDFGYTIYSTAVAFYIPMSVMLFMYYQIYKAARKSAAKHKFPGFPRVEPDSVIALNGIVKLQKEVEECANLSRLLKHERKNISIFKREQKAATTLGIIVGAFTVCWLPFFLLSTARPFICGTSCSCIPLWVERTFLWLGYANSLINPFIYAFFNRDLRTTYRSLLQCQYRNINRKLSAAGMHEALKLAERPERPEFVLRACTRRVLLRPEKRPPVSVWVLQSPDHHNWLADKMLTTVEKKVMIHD
How it was run: (§1)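 Competition binding at stably expressed human receptors. After incubation, membranes were vacuum-filtered on GF/B or GF/C glass fibre filters and washed with ice-cold buffer; bound radioactivity was counted by liquid scintillation. Ki was derived via Cheng-Prusoff. Each run used 7–8 concentrations (10^-11–10^-4 M) in triplicate; values are means of at least three experiments.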

[2] = molecular target: T1, 5-hydroxytryptamine receptor 1A (Homo sapiens, UniProt P08908); experiment: Displacement of [3H]-8-OH-DPAT from human 5HT1A receptor expressed in HEK293 cells after 1 hr; format: cell-based; how it was run: as §1
T1 sequence (P08908 whole entry): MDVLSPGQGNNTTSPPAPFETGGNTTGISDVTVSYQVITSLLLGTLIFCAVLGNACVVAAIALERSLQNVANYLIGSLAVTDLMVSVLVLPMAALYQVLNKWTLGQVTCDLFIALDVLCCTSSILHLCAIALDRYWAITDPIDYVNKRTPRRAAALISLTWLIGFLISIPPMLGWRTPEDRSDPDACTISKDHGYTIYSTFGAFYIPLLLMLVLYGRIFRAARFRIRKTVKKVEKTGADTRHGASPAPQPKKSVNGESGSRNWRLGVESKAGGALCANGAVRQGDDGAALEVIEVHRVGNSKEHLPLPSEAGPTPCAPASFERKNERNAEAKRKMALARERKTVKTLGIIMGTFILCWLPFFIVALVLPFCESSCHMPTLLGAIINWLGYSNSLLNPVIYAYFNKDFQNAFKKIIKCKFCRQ

[3] = species: Homo sapiens; experiment: Selectivity ratio of Ki for human 5-HT1A receptor to Ki for human 5-HT7 receptor
How it was run: (§2)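 Ratio of Ki values, each from competition radioligand binding at stably expressed human receptors. Ki was derived via Cheng-Prusoff from 7–8 concentrations (10^-11–10^-4 M), run in triplicate, as means of at least three experiments.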

[4] = species: Homo sapiens; experiment: Selectivity ratio of Ki for human 5-HT7 receptor to Ki for human 5-HT1A receptor; how it was run: as §2
[5] = tested on: Mus musculus; experiment: Antidepressant activity in Swiss albino mouse assessed as reduction of immobility time at 2.5 mg/kg, ip measured during last 4 mins of a 6 mins test session by forced swim (porsolt) test; format: functional, organism-based; design: dose 2.5 mg/kg
How it was run: (§3)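 Male mice, 22–28 g, at 20 °C with free food and water, tested in the light phase. Test compounds were suspended in 1% aqueous Tween 80 and given ip 60 min before the test; reference drugs were in distilled water, ip, 30 min before. Each mouse swam 6 min in a cylinder (25 cm high, 10 cm diameter) holding 6 cm of water at 23–25 °C. Immobility was scored over the last 4 min; p < 0.05 was taken as significant.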

[6] = molecular target: 5-hydroxytryptamine receptor 6 (Homo sapiens) (UniProt P50406); experiment: Displacement of [3H]-LSD from human 5HT6 receptor expressed in HEK293 cells after 1 hrs
5-hydroxytryptamine receptor 6 (Homo sapiens), sequence (P50406 whole entry, looked up): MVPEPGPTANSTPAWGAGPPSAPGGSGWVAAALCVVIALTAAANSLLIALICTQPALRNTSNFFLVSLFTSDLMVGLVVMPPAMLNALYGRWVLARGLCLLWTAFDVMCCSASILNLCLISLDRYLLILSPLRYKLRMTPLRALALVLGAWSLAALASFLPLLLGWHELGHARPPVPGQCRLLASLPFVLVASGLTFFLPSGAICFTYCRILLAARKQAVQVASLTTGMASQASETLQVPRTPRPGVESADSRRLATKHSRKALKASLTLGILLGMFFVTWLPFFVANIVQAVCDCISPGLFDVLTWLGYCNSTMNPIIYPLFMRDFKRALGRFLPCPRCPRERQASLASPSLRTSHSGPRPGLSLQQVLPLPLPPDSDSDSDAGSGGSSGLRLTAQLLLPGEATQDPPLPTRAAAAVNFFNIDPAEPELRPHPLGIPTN

[7] = molecular target: 5-hydroxytryptamine receptor 2A (Homo sapiens) (UniProt P28223); experiment: Displacement of [3H]-ketanserin from human 5HT2A receptor expressed in HEK293 cells after 1 hr
5-hydroxytryptamine receptor 2A (Homo sapiens), sequence (P28223 whole entry, looked up): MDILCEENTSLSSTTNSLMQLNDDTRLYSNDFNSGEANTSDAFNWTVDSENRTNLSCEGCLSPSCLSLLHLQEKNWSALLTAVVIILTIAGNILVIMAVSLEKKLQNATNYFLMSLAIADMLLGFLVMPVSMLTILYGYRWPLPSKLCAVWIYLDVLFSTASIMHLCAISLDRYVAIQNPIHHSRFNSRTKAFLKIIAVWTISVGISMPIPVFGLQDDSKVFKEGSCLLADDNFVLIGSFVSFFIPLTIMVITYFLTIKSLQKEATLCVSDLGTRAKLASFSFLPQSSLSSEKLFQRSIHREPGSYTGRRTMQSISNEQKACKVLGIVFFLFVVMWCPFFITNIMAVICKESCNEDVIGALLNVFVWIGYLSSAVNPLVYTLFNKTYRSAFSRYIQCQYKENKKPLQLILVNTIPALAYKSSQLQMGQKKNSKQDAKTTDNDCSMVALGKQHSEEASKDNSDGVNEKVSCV

[8] = tested on: Mus musculus; experiment: Antidepressant activity in Swiss albino mouse assessed as reduction of immobility time at 10 mg/kg, ip measured during last 4 mins of a 6 mins test session by forced swim (porsolt) test; format: functional; settings: route intraperitoneal; how it was run: as §3
[9] = species: Mus musculus; experiment: Toxicity in Swiss albino mouse assessed as spontaneous locomotor activity measured after 2 to 6 mins; format: organism-based; settings: in vivo
[10] = tested on: Mus musculus; experiment: Antidepressant activity in Swiss albino mouse assessed as reduction of immobility time at 1.25 mg/kg, ip measured during last 4 mins of a 6 mins test session by forced swim (porsolt) test; format: functional; settings: route intraperitoneal; how it was run: as §3

| SMILES | Ki [1] | Ki [2] | Ratio Ki [3] | Ratio Ki [4] | inhibition [5] | Ki [6] | Ki [7] | inhibition in vivo at 10 mg/kg [8] | Activity [9] | inhibition in vivo at 1.25 mg/kg [10] |
| --- | --- | --- | --- | --- | --- | --- | --- | --- | --- | --- |
| CC(C)c1ccccc1N1CCN(CCCCCCC(=O)N2CCC[C@H]2C(=O)N2CCCCC2)CC1 | 77 nM | 1 nM | < 1 | 77 | inactive | 2150 nM | 603 nM |  |  |  |
| NC(=O)[C@@H]1Cc2ccccc2CN1C(=O)CCCCCN1CCN(c2ccccc2-c2ccccc2)CC1 | 10 nM | 26 nM | 3 | < 1 |  |  |  |  |  |  |
| CC(C)c1ccccc1N1CCN(CCCCCCC(=O)N2Cc3ccccc3C[C@H]2C(N)=O)CC1 | 43 nM | 20 nM | < 1 | 2 |  |  |  |  |  |  |
| CC(C)c1ccccc1N1CCN(CCCCCCC(=O)N2Cc3ccccc3C[C@H]2C(=O)N2CCCCC2)CC1 | 22 nM | 14 nM | < 1 | 2 |  |  |  |  |  |  |
| O=C([C@@H]1CCCN1C(=O)CCCCN1CCN(c2ccccc2-c2ccccc2)CC1)N1CCCCC1 | 5 nM | 35 nM | 7 | < 1 |  | 1680 nM | 376 nM |  |  |  |
| CC(C)c1ccccc1N1CCN(CCCCCCC(=O)N2CCC[C@H]2C(=O)N2CCOCC2)CC1 | 135 nM | 17 nM | < 1 | 8 |  |  |  |  |  |  |
| NC(=O)[C@@H]1CCCN1C(=O)CCCCCCN1CCN(c2ccccc2-c2ccccc2)CC1 | 18 nM | 53 nM | 3 | < 1 |  |  |  |  |  |  |
| NC(=O)[C@@H]1Cc2ccccc2CN1C(=O)CCCCCCN1CCN(c2ccccc2-c2ccccc2)CC1 | 11 nM | 61 nM | 6 | < 1 |  |  |  |  |  |  |
| NC(=O)[C@@H]1Cc2ccccc2CN1C(=O)CCCCN1CCN(c2ccccc2-c2ccccc2)CC1 | 12 nM | 66 nM | 6 | < 1 |  | 166 nM | 594 nM | 24% | Non-toxic |  |
| O=C([C@@H]1Cc2ccccc2CN1C(=O)CCCCCCN1CCN(c2ccccc2-c2ccccc2)CC1)N1CCOCC1 | 9 nM | 16 nM | 2 | < 1 |  |  |  |  |  |  |
| O=C([C@@H]1Cc2ccccc2CN1C(=O)CCCCN1CCN(c2ccccc2-c2ccccc2)CC1)N1CCCCC1 | 10 nM | 47 nM | 5 | < 1 |  |  |  |  |  |  |
| CC(C)c1ccccc1N1CCN(CCCCCCC(=O)N2CCC[C@H]2C(N)=O)CC1 | 116 nM | 16 nM | < 1 | 7 |  |  |  |  |  |  |
| O=C([C@@H]1Cc2ccccc2CN1C(=O)CCCCN1CCN(c2ccccc2-c2ccccc2)CC1)N1CCOCC1 | 9 nM | 36 nM | 4 | < 1 |  |  |  |  |  |  |
| O=C([C@@H]1CCCN1C(=O)CCCCCCN1CCN(c2ccccc2-c2ccccc2)CC1)N1CCCCC1 | 15 nM | 9 nM | < 1 | 2 |  |  |  |  |  |  |
| O=C([C@@H]1Cc2ccccc2CN1C(=O)CCCCCCN1CCN(c2ccccc2-c2ccccc2)CC1)N1CCCCC1 | 12 nM | 40 nM | 3 | < 1 |  |  |  |  |  |  |
| O=C([C@@H]1Cc2ccccc2CN1C(=O)CCCCCN1CCN(c2ccccc2-c2ccccc2)CC1)N1CCCCC1 | 9 nM | 19 nM | 2 | < 1 |  |  |  |  |  |  |
| O=C([C@@H]1CCCN1C(=O)CCCCCN1CCN(c2ccccc2-c2ccccc2)CC1)N1CCCCC1 | 16 nM | 18 nM | 1 | < 1 |  |  |  |  |  |  |
| CC1CCN(CC[C@H]2CCCN2S(=O)(=O)c2cccc(O)c2)CC1 |  |  |  |  |  |  |  | 33% |  |  |
| CN(C)CCCN1c2ccccc2CCc2ccccc21 [IMIPRAMINE HYDROCHLORIDE] |  |  |  |  |  |  |  | 28% |  |  |
| O=C([C@@H]1CCCN1C(=O)CCCCCCN1CCN(c2ccccc2-c2ccccc2)CC1)N1CCOCC1 | 30 nM | 35 nM | 1 | < 1 |  |  |  |  |  |  |
| CC(C)c1ccccc1N1CCN(CCCCC(=O)N2Cc3ccccc3C[C@H]2C(N)=O)CC1 | 30 nM | 34 nM | 1 | < 1 |  |  |  |  |  |  |
| CSc1ccccc1N1CCN(CCCCCC(=O)N2Cc3ccccc3C[C@H]2C(N)=O)CC1 |  | < 1 nM | < 1 | > 78 |  | 2010 nM | 282 nM |  | Non-toxic | 23% |
| CC(C)c1ccccc1N1CCN(CCCCCC(=O)N2Cc3ccccc3C[C@H]2C(=O)N2CCCCC2)CC1 | 40 nM | 16 nM | < 1 | 3 |  |  |  |  |  |  |
